Measurements of several laboratories.
Each line is one published result; the experiments were not run side by side.

Structure (SMILES)	host	medium	route	dose	setting	quantity	value
CCNCCCNC/C=C\CNCCCNCC	human	plasma	intravenous	50 mg	patients, infusion	Vd	2.12 L/kg
COc1ccc([C@@H]2CN(C(=O)[C@@H](O)CO)C[C@@]2(C)[C@@H](C)O)cc1OC1CN(c2ccc(C)cn2)C1	human	plasma	oral	1.5 mg	single dose, healthy volunteers	Vd/F	55.7 L
CC(C)(C)c1ccc(O)c(CN(Cc2cc(C(C)(C)C)ccc2O)C2CCC(NC(N)=O)CC2)c1 (centres unmarked)	male C57BL/6 mouse	brain	oral	10 mg/kg	single dose	Cmax	550 ng/g
CC(C)(Sc1ccncc1-c1ccc(C#N)c2ccccc12)C(=O)O	male human	plasma	oral	20 mg	single dose, fasted, healthy volunteers	Vd/F	328 L
COc1cc(C(=O)NC2CCN(C)CC2)c(F)cc1Nc1ncc(C(F)(F)F)c(Oc2cccc3c2C(=O)N(C)C3)n1	human	plasma	oral	100 mg	multiple doses, once daily, patients	Vd/F	284 L
C[C@@]1(c2cc(NC(=O)c3ccc(C#N)cn3)ccc2F)C=CSC(N)=N1	human	plasma	oral	10 mg	single dose	Vd/F	210 L
Cc1cc(Nc2cc(N3CCN(C)CC3)nc(/C=C/c3ccccc3)n2)n[nH]1	human	plasma	oral	60 mg/m²	multiple doses, patients	Vd/F	699 L
Cc1nc(-c2cnc(NC(C)C)n(C)c2=O)ccc1Oc1ccnc(-c2cnn(C)c2)c1	female mouse	plasma	oral	3.75 mg/kg	single dose	Cmax	2780 ng/mL
